Experimental data published in ChEMBL document CHEMBL4725436, “Gibberellin JRA-003: A Selective Inhibitor of Nuclear Translocation of IKKα” (ACS Med Chem Lett, 2020).

Tests used:
[1] = system: CA46; assay: Cytotoxicity against human CA46 cells assessed as reduction in cell viability measured after 24 hrs by CellTiter-Glo luminescent assay; format: functional, cell-based; conditions: CA46, 24 h
Summary of the method: (§1)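 High-throughput viability screen of test agents across a panel of 22 cancerous and noncancerous human cell lines. Viability was read by CellTiter-Glo luminescence.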

[2] = Inhibition of IKKalpha/IKKbeta in human HEK293T cells transfected with firefly luciferase gene assessed as inhibition of TNF-alpha-stimulated NF-kappaB signalling preincubated for 1 hr followed by TNF alpha stimulation measured after 3 hrs by luciferase reporter gene assay; format: cell-based; conditions: HEK-293T
Summary of the method: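 Commercial NF-κB-driven luciferase reporter assay in HEK 293T cells stimulated with TNFα. EC50 was derived from the luminescence readout.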

[3] = system: HEK-293T; assay: Cytotoxicity against human HEK293T cells assessed as reduction in cell viability measured after 24 hrs by CellTiter-Glo luminescent assay; format: cell-based; summary of the method: as §1
[4] = system: HCC1599; assay: Cytotoxicity against human HCC1599 cells assessed as reduction in cell viability measured after 24 hrs by CellTiter-Glo luminescent assay; format: functional, cell-based; conditions: HCC1599, 24 h; summary of the method: as §1
[5] = system: HEK-293T; assay: Inhibition of IKKalpha/IKKbeta in human HEK293T cells transfected with firefly luciferase gene assessed as inhibition of NF-kappaB signalling at 10 uM by luciferase reporter gene assay; format: cell-based
[6] = Selectivity index, ratio of IC50 for human Hs578Bst cells to EC50 for human HS578T cells measured after 24 hrs by CellTiter-Glo luminescent assay; format: toxicity; conditions: Hs578Bst cells (IC50) versus HS578T cells (EC50); summary of the method: as §1

**Q.** Which EC50 [1] does the source give for `C=C1C[C@]23C[C@@]1(O)CC[C@H]2[C@@]12C=CC(=O)[C@@](C)(C(=O)O1)[C@H]2[C@@H]3C(=O)OC` here?
**A.** < 40 nM

**Q.** And the EC50 [2]?
**A.** 2600 nM

**Q.** And the IC50 [3]?
**A.** > 10000 nM

**Q.** What about the EC50 [4] of the same compound?
**A.** 150 nM

**Q.** What about the inhibition [5] of the same compound?
**A.** 100%

**Q.** And the selectivity ratio at 24 h [6]?
**A.** 500
